ChEMBL document CHEMBL1921775, “Phenolic glycosides from sugar maple (Acer saccharum) bark” (J Nat Prod, 2011)
In brackets after ≈: the same amount, converted by molar mass.

What was measured:
[1] = Cytotoxicity against human CCD-18Co cells after 72 hrs by MTS assay; assay type: cell-based
Summary of the method: (§1)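 Colon cells (Caco-2 adenocarcinoma, nontumorigenic CCD-18Co) in EMEM with 10% FBS, 1% nonessential amino acids, 1% L-glutamine and antibiotics, passages 26–35, 37 °C, 5% CO2. Samples were dissolved in DMSO by sonication and diluted in medium, with final DMSO ≤0.5%. Six-point 4-fold dilution series ran for 72 h. MTS/PMS was read at OD490 after 3 h. IC50 reported as mean ± SD of three experiments.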

HCT-116 = assay: Cytotoxicity against human HCT116 cells after 72 hrs by MTS assay; assay type: functional, cell-based; conditions: HCT-116, 72 h
Summary of the method: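 HCT-116 carcinoma cells in McCoy's 5A with 10% FBS, 1% nonessential amino acids, 2% HEPES and antibiotics, passages 26–35, 37 °C, 5% CO2. Samples were DMSO-solubilized by sonication and diluted in medium, final DMSO ≤0.5%. Cells were exposed for 72 h to six-point 4-fold dilutions. MTS plus phenazine methosulfate ran 3 h, with absorbance at 490 nm versus control wells. IC50 given as mean ± SD, three experiments.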

Caco-2 = assay: Cytotoxicity against human Caco2 cells after 72 hrs by MTS assay; assay type: functional, cell-based; conditions: Caco-2, 72 h; summary of the method: as §1

| SMILES | IC50 [1] [µg/mL] | IC50 (HCT-116) [µg/mL] | IC50 (Caco-2) [µg/mL] |
| --- | --- | --- | --- |
| COC(=O)c1cc(O[C@@H]2O[C@H](CO[C@@H]3OC[C@](O)(CO)[C@H]3O)[C@@H](O)[C@H](O)[C@H]2O)ccc1O [SACCHARUMOSIDE C] | < 5 | < 5 | < 5 |
| COc1cc(O[C@@H]2O[C@H](CO[C@@H]3OC[C@](O)(CO)[C@H]3O)[C@@H](O)[C@H](O)[C@H]2O)cc(OC)c1OC | < 5 | < 5 | < 5 |
| COc1cc(CO)ccc1O[C@@H]1O[C@H](CO)[C@@H](O)[C@H](O)[C@H]1O [VANILLOLOSIDE] | < 5 | < 5 | < 5 |
| COc1cc(C(=O)OC[C@H]2O[C@@H](Oc3ccc(CO)cc3OC)[C@H](O)[C@@H](O)[C@@H]2O)ccc1O [SACCHARUMOSIDE B] | < 5 | < 5 | < 5 |
| COc1cc([C@H]2OC[C@H]3[C@@H]2CO[C@@H]3c2cc(OC)c(O[C@@H]3O[C@H](CO)[C@@H](O)[C@H](O)[C@H]3O)c(OC)c2)cc(OC)c1O | < 5 | < 5 | < 5 |
| COc1cc2ccc(=O)oc2cc1O[C@@H]1O[C@H](CO)[C@@H](O)[C@H](O)[C@H]1O [SCOPOLIN] | < 5 | < 5 | < 5 |
| COc1cc(C(=O)OC[C@H]2O[C@@H](Oc3ccc([C@@H]4Oc5c(OC)cc(CCCO)cc5[C@H]4CO)cc3OC)[C@H](O)[C@@H](O)[C@@H]2O)ccc1O [SACCHARUMOSIDE A] | < 5 | < 5 | < 5 |
| COc1cc([C@@H]2c3cc4c(cc3[C@@H](O[C@@H]3O[C@@H]5CO[C@@H](C)O[C@H]5[C@H](O)[C@H]3O)[C@H]3COC(=O)[C@H]23)OCO4)cc(OC)c1O [ETOPOSIDE] | 43.6 (≈ 74.1 µM) | 9.9 (≈ 16.8 µM) | 9.4 (≈ 16 µM) |
| COc1cc(O[C@@H]2O[C@H](CO)[C@@H](O)[C@H](O)[C@H]2O)cc(OC)c1OC | < 5 | < 5 | < 5 |
| COc1cc(CO)cc(OC)c1O[C@@H]1O[C@H](CO)[C@@H](O)[C@H](O)[C@H]1O | < 5 | < 5 | < 5 |
| COc1cc(CO)ccc1O[C@@H]1O[C@H](CO[C@@H]2OC[C@](O)(CO)[C@H]2O)[C@@H](O)[C@H](O)[C@H]1O | < 5 | < 5 | < 5 |
| COC(=O)c1cc(O[C@@H]2O[C@H](CO)[C@@H](O)[C@H](O)[C@H]2O[C@@H]2OC[C@](O)(CO)[C@H]2O)ccc1O [SACCHARUMOSIDE D] | < 5 | < 5 | < 5 |
| COc1cc([C@@H]2Oc3c(OC)cc(CCCO)cc3[C@H]2CO)ccc1O[C@@H]1O[C@@H](C)[C@H](O)[C@@H](O)[C@H]1O | < 5 | < 5 | < 5 |
